# Screens from PubChem.
# In the library only some 5.8% were active in any assay of this set; here they are far more common.
# RBBP9 inhibitor: inhibitors of human serine hydrolase RBBP9; O75884; recombinant RBBP9, FP-Rh probe fluorescence polarization; inhibition, % at 7.94 µM; actives 0.2% (n = 220,000);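 active = inhibition above the campaign mean of all tested compounds plus 3 SD, cut at about 14% in these data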;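 also: plate controls were DMSO wells with RBBP9 for no effect and wells lacking RBBP9 protein for full effect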
# Target sequence (O75884 whole entry, looked up): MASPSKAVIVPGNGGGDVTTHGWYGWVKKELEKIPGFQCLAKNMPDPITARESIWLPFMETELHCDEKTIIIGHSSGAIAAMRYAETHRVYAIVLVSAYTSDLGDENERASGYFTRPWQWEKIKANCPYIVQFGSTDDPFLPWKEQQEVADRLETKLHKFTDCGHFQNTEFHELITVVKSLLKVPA
#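 Measured by – fluorescence polarization · Test system – RBBP9 protein · Input – 2.5 µM RBBP9 dispensing solution, before mixing · Measure – percent inhibition from mP, scaled between DMSO and no-protein wells · Benchmarks – DMSO-treated enzyme wells and wells lacking RBBP9 · Times – preincubation 30 min plus labeling 45 min at 25 °C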
# WT yeast gro inh: growth inhibition of WT yeast, mitochondrial fusion screen | actives 2.1% (n = 190,000) | inhibition, % at 10 µM | mitochondrial fusion phenotypic screen, WT strain; in the data active = inhibition above about 58%; tested in S. cerevisiae
# KCC2 mod: KCC2 (human) Cl- transport modulation; Q9H2X9; KCC2 cells, thallium flux FluoZin-2 fluorescence; B-score of Tl+ flux slope (higher = more flux/activation; lower = inhibition) at 10 µM; actives 2.2% (n = 190,000); AID 1456;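 active = thallium flux slope and its plate-corrected score both differing from the plate sample mean at a set confidence after two filtering rounds, in either direction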;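 also: slope of fluorescence scaled to starting intensity during 10 to 20 s after thallium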
# NCF1 inh: p47phox (human) inhibition; AID 1274; actives 0.53% (n = 220,000); p47phox/p22phox peptide binding, fluorescence polarization, 2 h; P14598; inhibition, % at 24.7 µM;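 active = inhibition above about 30%, limit read from the data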;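 also: 0% = p47phox with labelled peptide and 100% = labelled peptide alone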
# 14-3-3 Bad inh: disrupts binding of bovine 14-3-3 zeta to phospho-Bad peptide. actives 0.71% (n = 220,000). TR-FRET 14-3-3zeta/Dy647-pBad peptide displacement, 1 h. inhibition, % at 21.7 µM. P63103;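 active = inhibition above about 70%, limit read from the data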;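 also: 0% = full 14-3-3 plus peptide FRET controls and 100% = background without 14-3-3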
# ROMK mod: human ROMK K+ channel modulation, primary screen; actives 2% (n = 130,000); P48048; Tet-inducible ROMK, thallium flux fluorescence; actives lie on both sides; B-score at 10 µM; AID 1918;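 active = signal ratio slope over the read window, or its plate-corrected B-score, at least 3 SD from the plate mean, either direction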;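 also: B-score of the F/F0 ratio slope over 7 to 12 s after thallium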
# Target sequence (P48048 whole entry, looked up): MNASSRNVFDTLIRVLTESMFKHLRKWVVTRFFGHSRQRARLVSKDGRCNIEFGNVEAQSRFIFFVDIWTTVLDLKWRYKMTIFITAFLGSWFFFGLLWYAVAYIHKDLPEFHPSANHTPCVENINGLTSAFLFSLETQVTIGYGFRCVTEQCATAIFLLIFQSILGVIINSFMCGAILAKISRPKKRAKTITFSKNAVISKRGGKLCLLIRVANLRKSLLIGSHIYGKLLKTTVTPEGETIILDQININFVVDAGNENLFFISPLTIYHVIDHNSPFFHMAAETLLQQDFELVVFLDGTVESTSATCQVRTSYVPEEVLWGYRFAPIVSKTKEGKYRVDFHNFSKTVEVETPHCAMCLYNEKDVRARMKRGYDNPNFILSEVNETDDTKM
# KCC2 sec1: confirmation of human KCC2 transport modulators; actives 15% (n = 3,700); shares compounds with KCC2 mod; normalised thallium flux (F/F0 slope) at 10 µM; AID 1713; HEK293-KCC2, thallium flux, FluoZin2 fluorescence; hits give high values;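 active = thallium flux slope above the same plate's solvent-only control mean plus 3 SD; inconclusive = the two replicate wells disagree; inactive = no significant difference from solvent-only control wells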
# KCC2 bumet counter: thallium flux despite bumetanide block in KCC2 cells, secondary assay 3; shares compounds with KCC2 mod; HEK293-KCC2 + bumetanide/ouabain, thallium flux FluoZin2; hits give high values; normalized thallium flux at 10 µM; actives 49% (n = 3,700);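 active = thallium entry rate above the same plate's blocked-transporter control wells by more than 3 SD; inconclusive = the two repeat wells disagree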;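 also: raw slope of fluorescence over initial fluorescence between 10 and 20 s after thallium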
# KCC2 sec2: confirmation of human KCC2 transport modulators. actives 23% (n = 3,700). HEK293-KCC2, thallium flux FluoZin2 fluorescence; actives lie on both sides; F/F0 rise rate, 10–20 s post-thallium. normalized thallium flux at 10 µM. AID 1715. shares compounds with KCC2 mod;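 active = thallium flux slope more than 3 SD above or below the plate's solvent-only control mean, mostly below; inconclusive = the two repeat wells disagreed; inactive = no significant shift from solvent-only controls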;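 also: raw slope with 0.1% DMSO as baseline and bumetanide as block control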
# HEK counter1: counter-screen for KCC2 modulators: effect in parental HEK293 cells; thallium flux FluoZin2, ouabain; baseline-ratio fluorescence slope, 10–20 s after thallium; shares compounds with KCC2 mod; actives 46% (n = 3,700); thallium flux rate (normalised fluorescence) at 10 µM;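 active = thallium flux rate significantly above the same plate's solvent-only control wells, beyond their mean plus 3 SD; inconclusive = the two replicate wells gave conflicting results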
# KCC2 ouabain: KCC2 (human) modulation, ouabain retest. shares compounds with KCC2 mod. HEK293-KCC2, thallium flux FluoZin2 fluorescence; bidirectional: low = inhibitor, high = activator. raw Tl+ flux slope (below DMSO = inhibition, above = activation) at 10 µM. actives 48% (n = 3,700);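 active = thallium flux slope beyond 3 SD from same-plate DMSO control mean in most replicates, usually higher, sometimes lower; inconclusive = repeat tests gave conflicting results; inactive = no significant difference from controls in most replicates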;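 also: slope of initial-normalized fluorescence between seconds 10 and 20 after thallium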
# HEK counter2: parental HEK flux effect, counter-screen 2; shares compounds with KCC2 mod; HEK293 parental, thallium flux FluoZin-2 fluorescence slope; thallium flux slope at 10 µM; actives 33% (n = 3,700); AID 1718;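 active = thallium flux slope above the same plate's solvent-control mean plus 3 SD in both duplicate wells; inconclusive = duplicate wells that disagreed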;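 also: run without ouabain in cells lacking the KCC2 cotransporter; slope of fluorescence scaled to its starting value between 10 and 20 s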
# * marks the source's active call; other numbers are inactive results; ? = inconclusive; . = no result given.
SMILES,RBBP9 inhibitor,WT yeast gro inh,KCC2 mod,NCF1 inh,14-3-3 Bad inh,ROMK mod,KCC2 sec1,KCC2 bumet counter,KCC2 sec2,HEK counter1,KCC2 ouabain,HEK counter2
CCOc1ccc(C(Nc2cccnc2)c2cc(Cl)c3cccnc3c2O)cc1 (stereo not drawn),-2,-9,5*,40*,21,0.32,0.0089,0.014*,0.034,0.018*,?,0.01
CC(C)Nc1ccc(Cl)cc1[N+](=O)[O-],9,.,-1.4,-7,4,0.76,.,.,.,.,.,.
Cc1cc(NS(=O)(=O)c2ccc(NC(=O)c3oc4ccccc4c3C)cc2)no1,-1,9,-2.9*,-9,-16,.,0.0086,0.0073,0.033,0.0044,?,0.012
Cc1[nH]c(=S)sc1Cc1ccc(Cl)c(Cl)c1,-4,48,49*,-8,10,0.62,?,0.084*,?,0.037*,0.048*,0.015*
CCSc1nnc(NC(=O)c2cc(OC)c(OC)c(OC)c2)s1,-11,7,-0.34,-2,9,0.91,.,.,.,.,.,.
O=C(CN1C(=O)CCC1=O)c1ccc(-c2ccccc2)cc1,-2,-29,-3.6,-9,-1,-0.0017,.,.,.,.,.,.
S=c1[nH]nc(CSCCOc2ccc(Cl)cc2Cl)o1,-10,.,162*,-5,0,.,0.0076,0.056*,?,0.033*,0.056*,0.0098
O=c1[nH]c(CSc2nc(-c3ccc(F)cc3)cs2)nc2ccccc12,-3,-4,-0.012,-8,-8,0.98,.,.,.,.,.,.
COc1ccc(N(CC(=O)Nc2ccc(C)c(C)c2)S(=O)(=O)c2c(C)n[nH]c2C)cc1,-1,4,.,-20,5,.,0.0067,?,0.026*,0.007,?,0.011
Cc1cccc(NC(=S)NC2CC3C=CC2C3)c1 (stereo not drawn),-1,.,2.1,-2,-5,0.56,.,.,.,.,.,.
O=c1oc2ccccc2c(NCc2cccc(F)c2)c1[N+](=O)[O-],7,-8,.,-3,4,.,0.0074,0.0057,0.03,0.0066,0.022*,0.01
COc1ccc(NC(=O)/C(Cl)=C(/Cl)S(=O)Cc2ccccc2Cl)cn1 (stereo not drawn),-22,92,-2.8,5,20,.,.,.,.,.,.,.
Cc1nc(Nc2cccc(C(C)O)c2)c2nnn(Cc3ccccc3F)c2n1 (stereo not drawn),-2,-6,-1.6,-1,0,-0.47,.,.,.,.,.,.
O=C(CSc1nnnn1-c1ccc(Cl)cc1)N1CCc2ccccc2C1,-9,81*,.,-18,-6,-0.38,0.0056,?,0.025*,0.0072,?,0.0099
CN(C(=O)c1cccc(C#N)c1)c1nnc(-c2cnccn2)s1,-2,8,.,-3,0,0.3,0.011,0.0064,0.031,0.0075,0.023,?
CCc1ccc(Nc2nnc(SCC(=O)Nc3cccc(S(=O)(=O)NC4=NCCCCC4)c3)s2)cc1,-4,-15,-7.4*,-23,-25,-0.53,0.0089,0.0078*,0.026*,0.0068,0.011*,0.011
CC(CCCC(C)(C)O)NC(=O)c1ccc(OC2CCN(C(=O)C3CC3)CC2)cc1 (stereo not drawn),-13,7,.,1,4,0.61,.,.,.,.,.,.
COc1ccc(/C=C2\CCCC(C(=O)C(F)(F)F)=C2O)cc1,-10,19,.,-3,-8,-2.6,0.0094,0.024*,0.03,0.011*,0.034*,0.01*
CC(/C=C/c1ccccc1)=N\NC(=S)NC(C)C,-4,71*,8*,-2,-23,-0.47,0.0068,0.018*,0.03,0.017*,?,0.014*
COc1ccc(C2/C=C\CN(C(=O)CC(C)C)CC(=O)N2Cc2ccc(F)cc2)cc1 (stereo not drawn),.,.,-3*,2,4,.,0.016,0.0034,0.025*,0.0059*,0.015,0.0087
Cc1ccc(NC(=O)COC(=O)/C=C/c2ccccc2)cc1S(=O)(=O)N1CCOCC1,-9,-17,-4.1*,-15,-6,-0.48,?,0.0044,0.021*,?,0.012*,0.0091
O=c1c2sccc2[nH]c(=S)n1Cc1ccccc1,-4,-8,68*,-7,0,1.1,0.0088,0.11*,0.084*,0.086*,0.094*,0.079*
NC(=O)c1ccsc1NC(=O)c1ccc(N2CCCC2=O)cc1,-8,15,0.72,-24,-10,0.49,.,.,.,.,.,.
COc1ccc(CCNc2oc(COc3ccccc3F)nc2C#N)cc1OC,-3,4,-4*,-19,3,-3.2,0.0061,?,0.026*,0.0062*,0.015*,?
O=C(NCc1ccco1)c1cc(-c2ccc(F)cc2)on1,-8,0,0.022,-16,1,.,.,.,.,.,.,.
Cc1ccc(S(=O)(=O)N2CCCCC2)cc1NC(=S)NC(=O)c1ccco1,-7,.,22*,-5,-4,.,0.0077,0.016*,0.028,0.013*,?,?
CCOc1cc(/C=C2/SC(=S)N(C)C2=O)ccc1Oc1ccc([N+](=O)[O-])cc1[N+](=O)[O-],-6,-6,-0.9,-141,-4,0.17,.,.,.,.,.,.
O=C1NCC(O)=C1C=NCCO,-2,-3,.,14,11,.,0.0062,0.0051,0.031,0.0078,0.018,0.012
CCC1(C)Cc2ccccc2C(=S)N1 (stereo not drawn),-2,10,-0.086,-3,-12,0.45,.,.,.,.,.,.
CCc1cc(C(=O)O)c(NC(=O)C(c2ccccc2)c2ccccc2)s1,3,5,-4.3*,-7,1,1,0.0083,0.0055*,0.028,0.0069,0.016,0.0091
